We go through 20 compounds from ChEMBL document CHEMBL1153536, “5-lipoxygenase-activating protein inhibitors: development of 3-[3-tert-butylsulfanyl-1-[4-(6-methoxy-pyridin-3-yl)-benzyl]-5-(pyridin-2-ylmethoxy)-1H-indol-2-yl]-2,2-dimethyl-propionic acid (AM103)” (J Med Chem, 2009).

By IC50 is commonly meant the midpoint of a concentration-inhibition curve. By inhibition is commonly meant the relative decrease from the control value, in per cent. A higher inhibition goes with strong suppression. As usually defined, the Cmax is the maximum level reached in the sampled fluid or tissue. Usually bioavailability stands for the share of a dose that reaches the circulation, judged against a reference dose that is usually intravenous. Higher therefore signals much systemic uptake. One may read the AUC as the area under the concentration-time curve, a measure of exposure. The low end stands for less exposure, the high end for more exposure. The half-life is how long it takes for the measured level to halve. Higher therefore signals slow loss.

A short description of data set [1]: Inhibition of calcium ionophore A-23187-stimulated LTB4 production in human leukocytes by ELISA. It is filed as functional, cell-based. The following applies: Leukocyte. In short, it runs like this:
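Dextran-sedimented, hypotonically lysed human leukocytes at 1.25 × 10^5 cells/mL, preincubated 5 min at 37 °C with compound in DMSO. Stimulated 5 min at 37 °C with A23187 (5 μL of 0.5 mM into 250 μL). Supernatant LTB4 measured by ELISA at 1:4 dilution; IC50 by nonlinear regression of % inhibition vs log concentration.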
In general terms: ELISA stands for enzyme-linked immunosorbent assay.

Another data set concerns Blood. The data set can be described thus: Inhibition of calcium ionophore A-23187-stimulated LTB4 production in human whole blood by ELISA. The data set is classed as functional, tissue-based. The method in brief:
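Heparinized human whole blood preincubated 15 min at 37 °C with compound in DMSO. Stimulated 30 min at 37 °C with A23187 (2 μL of 1.5 mM into 150 μL). Plasma LTB4 measured by ELISA at 1:100 dilution; IC50 by nonlinear regression. A single value is one assay averaging two donors.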

The target in data set [2] is T1, Arachidonate 5-lipoxygenase-activating protein (Homo sapiens, UniProt P20292).
T1 sequence (P20292 whole entry): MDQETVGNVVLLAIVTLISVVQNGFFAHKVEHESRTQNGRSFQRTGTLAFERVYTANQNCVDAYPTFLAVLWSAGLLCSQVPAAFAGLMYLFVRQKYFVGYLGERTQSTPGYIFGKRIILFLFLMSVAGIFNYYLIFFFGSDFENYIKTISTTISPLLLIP
Kind of data set: Displacement of [3H]3-[5-(pyrid-2-ylmethoxy)-3-tert-butylthio-1-benzyl-indol-2-yl]-2,2-dimethylpropionic acid from FLAP in human polymorphonuclear cell membrane.

Data set [3] addresses T2, Cytochrome P450 3A4 (Homo sapiens, UniProt P08684). Kind of data set: Inhibition of CYP3A4 assessed as inhibition rate.
Another data set concerns the target CYP3A4 (Homo sapiens, UniProt P08684). The data set can be described thus: Inhibition of CYP3A4 at 10 uM. It is filed as ADME.
The target in the next data set is Cytochrome P450 2D6 (Homo sapiens, UniProt P10635). The data set can be described thus: Inhibition of CYP2D6. It is filed as ADME.
Sequence of Cytochrome P450 2D6 (P10635 whole entry): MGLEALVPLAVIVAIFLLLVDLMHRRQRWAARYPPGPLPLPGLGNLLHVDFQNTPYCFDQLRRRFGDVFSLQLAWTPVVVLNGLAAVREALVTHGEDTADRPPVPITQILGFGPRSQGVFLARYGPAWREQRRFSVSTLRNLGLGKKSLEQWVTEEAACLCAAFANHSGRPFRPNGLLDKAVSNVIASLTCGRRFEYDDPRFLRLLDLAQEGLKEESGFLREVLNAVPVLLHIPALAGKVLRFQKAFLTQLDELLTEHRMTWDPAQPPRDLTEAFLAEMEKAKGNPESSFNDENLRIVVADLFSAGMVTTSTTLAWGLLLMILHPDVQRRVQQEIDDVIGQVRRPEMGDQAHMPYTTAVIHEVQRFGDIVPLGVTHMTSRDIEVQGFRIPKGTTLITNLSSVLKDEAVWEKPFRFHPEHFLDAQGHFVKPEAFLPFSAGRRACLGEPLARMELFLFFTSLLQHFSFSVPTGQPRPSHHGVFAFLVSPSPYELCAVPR
In another data set the target is Cytochrome P450 2C9 (Homo sapiens, UniProt P11712). Kind of data set: Inhibition of CYP2C9. The data set is classed as ADME.
Sequence of Cytochrome P450 2C9 (P11712 whole entry): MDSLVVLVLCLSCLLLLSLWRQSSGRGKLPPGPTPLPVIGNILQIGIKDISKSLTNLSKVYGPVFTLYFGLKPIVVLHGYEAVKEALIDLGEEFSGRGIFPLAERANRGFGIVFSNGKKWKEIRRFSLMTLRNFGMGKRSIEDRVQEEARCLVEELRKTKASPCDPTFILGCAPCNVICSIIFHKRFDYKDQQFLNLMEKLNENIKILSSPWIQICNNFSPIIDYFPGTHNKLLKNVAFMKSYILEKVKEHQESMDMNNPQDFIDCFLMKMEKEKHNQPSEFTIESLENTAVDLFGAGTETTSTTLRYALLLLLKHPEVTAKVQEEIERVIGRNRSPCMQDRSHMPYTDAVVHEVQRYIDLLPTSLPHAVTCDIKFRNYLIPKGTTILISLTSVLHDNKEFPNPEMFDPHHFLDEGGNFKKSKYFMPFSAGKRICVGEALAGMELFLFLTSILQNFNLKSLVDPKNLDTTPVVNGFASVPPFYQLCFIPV
For data set [4], the target named is T2, Cytochrome P450 3A4. The data set can be described thus: Inhibition of CYP3A4. The data set is classed as ADME.
Data set [5] is described as follows: Clearance in Sprague-Dawley rat at 2 mg/kg, iv and 10 mg/kg, po. It is filed as ADME, organism-based. The following applies: in vivo. The method in brief:
(§1)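 Male rats fasted overnight, 2 or 3 per route. Dosing was 2 mg/kg i.v. as a jugular bolus in PEG400/ethanol/water (40/10/50) and 10 mg/kg p.o. by gavage in 0.5% methylcellulose. Jugular cannula blood was sampled up to 24 h (8-9 samples). Plasma was acetonitrile-precipitated with buspirone internal standard and quantified by LC-MS/MS, positive ESI MRM, calibration […], LLOQ 1-5 ng/mL.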

Data set [6] in a line: Cmax in Sprague-Dawley rat after 10 mg/kg oral dose. Conditions: in vivo. Also on record: dose 10 mg/kg, route oral. The data set is classed as ADME, organism-based. The method in brief:
as §1

Data set [7] in a line: Bioavailability in Sprague-Dawley rat at 2 mg/kg, iv and 10 mg/kg, po. It is filed as ADME, organism-based. The following applies: Sprague-Dawley, in vivo. The method in brief:
as §1

Data set [8] in a line: AUC in Sprague-Dawley rat at 10 mg/kg, po. It is filed as ADME, organism-based. Set-up: dose 10 mg/kg, route oral. The following applies: plasma. The method in brief:
as §1

The nature of data set [9]: Half life in Sprague-Dawley rat at 2 mg/kg, iv after 6 to 24 hrs. It is filed as ADME, organism-based. Set-up: dose 2 mg/kg, route intravenous. Conditions: in vivo. In short, it runs like this:
as §1

Data set [10] in a line: Volume of distribution at steady state in Sprague-Dawley rat at 2 mg/kg, iv and 10 mg/kg, po. The data set is classed as ADME, organism-based. Conditions: in vivo, read-out: Vdss. The method in brief: as §1
A short description of data set [11]: Half life in Sprague-Dawley rat at 2 mg/kg, iv. It is filed as ADME, organism-based. Set-up: dose 2 mg/kg, route intravenous. The following applies: in vivo. In short, it runs like this: as §1
Data set [12] deals with Prostaglandin G/H synthase 1 (Homo sapiens, UniProt P23219). The data set can be described thus: Inhibition of COX1 in human whole blood. It is filed as tissue-based.
Sequence of Prostaglandin G/H synthase 1 (P23219 whole entry): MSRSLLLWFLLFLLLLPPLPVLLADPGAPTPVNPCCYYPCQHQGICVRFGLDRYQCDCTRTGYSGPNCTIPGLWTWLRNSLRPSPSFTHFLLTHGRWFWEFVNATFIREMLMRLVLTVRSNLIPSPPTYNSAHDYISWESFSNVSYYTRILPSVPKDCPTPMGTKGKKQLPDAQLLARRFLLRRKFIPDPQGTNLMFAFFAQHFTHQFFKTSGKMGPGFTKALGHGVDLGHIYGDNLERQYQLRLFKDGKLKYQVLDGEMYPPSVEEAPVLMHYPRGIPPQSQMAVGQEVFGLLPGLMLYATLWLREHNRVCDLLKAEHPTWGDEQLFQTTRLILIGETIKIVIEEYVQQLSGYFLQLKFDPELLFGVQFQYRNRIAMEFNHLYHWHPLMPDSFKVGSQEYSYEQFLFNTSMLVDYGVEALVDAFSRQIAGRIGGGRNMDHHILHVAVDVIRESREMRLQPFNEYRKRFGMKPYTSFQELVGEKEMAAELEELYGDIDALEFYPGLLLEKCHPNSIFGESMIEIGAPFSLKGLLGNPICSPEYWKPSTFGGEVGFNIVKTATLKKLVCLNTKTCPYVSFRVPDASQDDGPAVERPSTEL

T2 sequence (P08684 whole entry): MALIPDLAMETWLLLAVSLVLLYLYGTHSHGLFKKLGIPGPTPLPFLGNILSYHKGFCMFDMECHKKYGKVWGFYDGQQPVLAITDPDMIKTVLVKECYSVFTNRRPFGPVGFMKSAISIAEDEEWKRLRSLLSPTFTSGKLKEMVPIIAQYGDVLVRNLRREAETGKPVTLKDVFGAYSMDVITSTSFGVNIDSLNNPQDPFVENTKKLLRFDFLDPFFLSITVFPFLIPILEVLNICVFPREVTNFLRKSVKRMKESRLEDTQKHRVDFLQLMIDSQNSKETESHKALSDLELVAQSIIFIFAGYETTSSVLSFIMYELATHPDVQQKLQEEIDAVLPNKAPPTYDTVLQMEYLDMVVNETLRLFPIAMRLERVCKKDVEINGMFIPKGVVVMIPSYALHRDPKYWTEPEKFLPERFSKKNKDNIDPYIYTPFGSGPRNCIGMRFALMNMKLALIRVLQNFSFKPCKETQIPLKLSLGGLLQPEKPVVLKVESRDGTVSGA
Sequence of CYP3A4 (P08684 whole entry): as above

`CC(C)(C)Sc1c(CC(C)(C)C(=O)O)n(Cc2ccc(-c3cnccn3)cc2)c2ccc(OCc3ccccn3)cc12`: the 50% inhibitory concentration (IC50) turned out to be 12 nM in [1], 1650 nM in the data set with Blood and 28 nM in data set [2].
For the compound `COc1nc(-c2ccc(Cn3c(CC(C)(C)C(=O)O)c(SC(C)(C)C)c4cc(OCc5ccccn5)ccc43)cc2)cs1`, in [2], the IC50 worked out at 3.3 nM. In addition, the TDI on Cytochrome P450 3A4 [3] is 0.018 min⁻¹.
`CC(C)(C)Sc1c(CC(C)(C)C(=O)O)n(Cc2ccc(-c3ncc(F)s3)cc2)c2ccc(OCc3ccccn3)cc12` registered an IC50 in data set [2] of 2.1 nM. Further, on Cytochrome P450 3A4 [3], the TDI amounted to 0.017 min⁻¹.
Consider `Cc1ccc(-c2ccc(Cn3c(CC(C)(C)C(=O)O)c(SC(C)(C)C)c4cc(OCc5ccccn5)ccc43)cc2)cn1`, for which testing at 10 µM against CYP3A4 gave an inhibition of 64%. Moreover, the concentration for half-maximal inhibition (IC50) in [1] was 1.3 nM; on Cytochrome P450 2D6 it was over 10000 nM; in the data set on Blood, 577 nM; in data set [2], 6.5 nM; against Cytochrome P450 2C9, 10000 nM.
As to `CC(C)(C)Sc1c(CC(C)(C)C(=O)O)n(Cc2ccc(-c3cncnc3)cc2)c2ccc(OCc3ccccn3)cc12`, the 50% inhibitory concentration (IC50) in data set [1] stood at 3.3 nM; in the data set on Blood, 1040 nM; in data set [2] it was 7.7 nM.
On the same counts, the results for `CC(C)(Cc1cc2cc(OCc3ccccn3)ccc2n1Cc1ccc(-c2nccs2)cc1)C(=O)O` are 19 nM, 5520 nM and 299 nM.
Turning to `COc1ccc(-c2ccc(Cn3c(CC(C)(C)C(=O)O)c([S+]([O-])C(C)(C)C)c4cc(OCc5ccccn5)ccc43)cc2)cn1` (stereo unspecified), the IC50 in [1] is 2000 nM; in data set [2] it was 793 nM.
In the case of `Cc1ccc(-c2ccc(Cn3c(CC(C)(C)C(=O)O)c(SC(C)(C)C)c4cc(OCc5ccccn5)ccc43)cc2)nn1`, the figures for the IC50 (in [1]; with Blood; in data set [2]) were 17 nM, 4370 nM and 27 nM, respectively.
As to `CC(C)(C)Sc1c(CC(C)(C)C(=O)O)n(Cc2ccc(Cl)cc2)c2ccc(OCc3ccccn3)cc12`, the IC50 at Cytochrome P450 3A4 [4] was 11500 nM; in data set [1], 0.8 nM; against Cytochrome P450 2D6 it was over 30000 nM; in the data set on Blood, 512 nM; in data set [2], 1.7 nM; on Cytochrome P450 2C9 it was 1000 nM.
In turn, `Cc1cnc(-c2ccc(Cn3c(CC(C)(C)C(=O)O)c(SC(C)(C)C)c4cc(OCc5ccccn5)ccc43)cc2)s1` registered an IC50 in data set [2] of 4.8 nM. In addition, on Cytochrome P450 3A4 [3], the TDI amounted to 0.014 min⁻¹.
`CC(C)(C)CCc1c(CC(C)(C)C(=O)O)n(Cc2ccc(-c3nccs3)cc2)c2ccc(OCc3ccccn3)cc12`: the IC50 in data set [1] was 5.3 nM; in the data set with Blood, 4860 nM; in [2], 229 nM.
The like results for `CC(C)(Cc1c(CC2CCC2)c2cc(OCc3ccccn3)ccc2n1Cc1ccc(-c2nccs2)cc1)C(=O)O` were, in that order, 1.1 nM, 391 nM and 6.6 nM.
Consider `Cc1csc(-c2ccc(Cn3c(CC(C)(C)C(=O)O)c(SC(C)(C)C)c4cc(OCc5ccccn5)ccc43)cc2)n1`, for which the half-maximal inhibitory concentration (IC50) in [2] was determined as 7.3 nM. Further, the TDI on Cytochrome P450 3A4 [3] came to 0.006 min⁻¹.
Turning to `CC(C)(C)Sc1c(CC(C)(C)C(=O)O)n(Cc2ccc(-c3cccnc3)cc2)c2ccc(OCc3ccccn3)cc12`, in [5], the clearance was 7 mL/min/kg. Also, the IC50 was 4700 nM against Cytochrome P450 3A4 [4]; 3.4 nM in [1]; 2600 nM against Cytochrome P450 2D6; 370 nM in the data set with Blood; 9 nM in data set [2]; 15500 nM at Cytochrome P450 2C9. In data set [6], this compound had a Cmax of 920 ng/mL. Further, the bioavailability in data set [7] is 8%. Further, the area under the curve (AUC) in [8] stood at 1880 ng·h/mL. Besides, the half-life in data set [9] is 7.6 h. Besides, the Vd in [10] is 0.38 L/kg.
For `CC(C)(C)Sc1c(CC(C)(C)C(=O)O)n(Cc2ccc(-c3ncccn3)cc2)c2ccc(OCc3ccccn3)cc12`, the half-maximal inhibitory concentration (IC50) at Cytochrome P450 3A4 [4] is over 10000 nM; in data set [1], 6.4 nM; against Cytochrome P450 2D6, over 10000 nM; with Blood, 1210 nM; in [2], 6.9 nM; against Cytochrome P450 2C9, over 10000 nM.
For the compound `CC(C)(C)Sc1c(CC(C)(C)C(=O)O)n(Cc2ccc(Cl)cc2)c2ccc(OCc3ccc4ccccc4n3)cc12` [QUIFLAPON], the 50% inhibitory concentration (IC50) in [1] stood at 0.5 nM; on Cytochrome P450 2D6, 11000 nM; in the data set with Blood it was 540 nM; against Cytochrome P450 2C9, 500 nM. In addition, on Cytochrome P450 3A4 [3], the TDI turned out to be 0.009 min⁻¹.
`COc1ccc(-c2ccc(Cn3c(CC(C)(C)C(=O)O)c(S(=O)(=O)C(C)(C)C)c4cc(OCc5ccccn5)ccc43)cc2)cn1`: the IC50 in data set [1] was determined as 59 nM; in the data set with Blood, 3420 nM; in [2] it was 205 nM.
The compound `CC(C)(C)Sc1c(CC(C)(C)C(=O)O)n(Cc2ccc(-c3nccs3)cc2)c2ccc(OCc3ccccn3)cc12` had a clearance in data set [5] of 8.6 mL/min/kg. Further, the IC50 at Cytochrome P450 3A4 [4] turned out to be 1400 nM; in [1], 1 nM; at Cytochrome P450 2D6 it was 4000 nM; with Blood, 273 nM; in data set [2], 4.8 nM; against Cytochrome P450 2C9 it was 9100 nM. In data set [6], this compound had a Cmax of 4300 ng/mL. In addition, the half-life in data set [11] was 6.3 h. In data set [7], this compound had a bioavailability of 50%. This compound also came in with an AUC in data set [8] of 9540 ng·h/mL. For the same compound, the Vd in data set [10] is 0.71 L/kg. Besides, the TDI on Cytochrome P450 3A4 [3] stood at 0.033 min⁻¹.
With `COc1ccc(-c2cccc(Cn3c(CC(C)(C)C(=O)O)c(SC(C)(C)C)c4cc(OCc5ccccn5)ccc43)c2)cn1`, the half-maximal inhibitory concentration (IC50) in data set [1] came out at 1.2 nM; in data set [12] it was 420 nM; in the data set with Blood, 934 nM; in [2] it was 5.5 nM.
For `CC(C)(Cc1c(C(=O)C2CCC2)c2cc(OCc3ccccn3)ccc2n1Cc1ccc(-c2nccs2)cc1)C(=O)O`, the IC50 worked out at 130 nM in data set [1], 33500 nM in the data set on Blood and 444 nM in data set [2].
